This is a sample that favours compounds with a hit; in the whole collection about 4.5% have one here.
NS3 helicase inh = inhibitors of HCV NS3 helicase, primary screen, biochemical, Cy5 molecular beacon fluorescence; inhibition, % at 10.9 µM; Hepatitis C virus NS3 helicase; NS3 helicase DNA unwinding; actives 0.56% (n = 290,000);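 active = inhibition above the mean of all tested compounds plus 3 SD, set per campaign, cut at about 35% in these data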;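 note: 0% = DMSO wells and 100% = thioflavine S control wells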
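Measured by: Cy5 fluorescence, 0 and 60 min reads / Assay system: NS3 helicase fragment of HCV / Control set: low DMSO, high thioflavine S at 110 µM / Times: 1 h reaction at 25 °C, ATP-initiated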
UPR XBP1 act = activators of adaptive XBP1 UPR arm, primary screen, cell-based, CHO-XBP1 luciferase reporter, luminescence, uHTS. activation, % at 20 µM. AID 463104, 2010. actives 0.33% (n = 330,000). IRE1-XBP1 UPR activation; percent of tunicamycin response, DMSO as zero;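 active = versus positive control, 20 µM dose yields 30% or more activation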;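 note: 100% = tunicamycin at 10 µg/mL and 0% = DMSO only wells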
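Assay system: CHO-XBP1 luciferase reporter cells; Schedule: 6 h treatment, 37 °C; Detection: glow luminescence from Steady-Glo reagent; Benchmarks: high control tunicamycin 10 µg/mL final, low control DMSO vehicle only.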
p97 ATPase inh = inhibitors of human p97 ATPase, primary screen, biochemical; Transitional endoplasmic reticulum ATPase (Homo sapiens), P55072; recombinant p97 ATPase, Kinase-Glo ATP luminescence, 3 h; inhibition, % at 8 µM; actives 0.42% (n = 220,000); AID 1481, 2009; in the data active = inhibition above about 15%;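 note: 0% = DMSO vehicle and 100% = wells lacking enzyme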
Target sequence (P55072 whole entry, looked up): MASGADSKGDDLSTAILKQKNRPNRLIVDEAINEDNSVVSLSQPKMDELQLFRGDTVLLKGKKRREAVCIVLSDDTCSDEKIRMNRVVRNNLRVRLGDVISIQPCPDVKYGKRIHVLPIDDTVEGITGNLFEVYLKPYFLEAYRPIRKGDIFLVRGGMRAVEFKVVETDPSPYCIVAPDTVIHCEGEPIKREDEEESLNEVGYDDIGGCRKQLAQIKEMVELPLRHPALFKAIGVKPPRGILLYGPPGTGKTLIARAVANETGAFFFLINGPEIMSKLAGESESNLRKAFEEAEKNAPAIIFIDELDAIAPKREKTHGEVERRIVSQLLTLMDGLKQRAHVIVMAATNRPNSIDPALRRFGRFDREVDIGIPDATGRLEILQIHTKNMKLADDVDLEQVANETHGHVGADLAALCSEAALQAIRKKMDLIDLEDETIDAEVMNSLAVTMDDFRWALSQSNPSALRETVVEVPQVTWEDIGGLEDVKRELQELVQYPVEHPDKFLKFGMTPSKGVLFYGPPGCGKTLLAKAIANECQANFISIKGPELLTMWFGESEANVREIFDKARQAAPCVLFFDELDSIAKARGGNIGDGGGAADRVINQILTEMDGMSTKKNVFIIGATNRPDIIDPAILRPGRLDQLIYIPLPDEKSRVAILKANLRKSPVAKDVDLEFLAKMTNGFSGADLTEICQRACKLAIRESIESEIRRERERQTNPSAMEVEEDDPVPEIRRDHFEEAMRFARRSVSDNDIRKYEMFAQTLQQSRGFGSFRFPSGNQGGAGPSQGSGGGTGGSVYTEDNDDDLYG
M18AAP inhibitor = PfM18AAP inhibitors, malaria aminopeptidase, primary screen, biochemical, QFRET, recombinant enzyme; M18 aspartyl aminopeptidase (Plasmodium falciparum 3D7); actives 1.2% (n = 290,000); AID 1822, 2009; inhibition, % at 7.35 µM; H-Glu-NHMec fluorogenic cleavage;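 active = inhibition above the campaign mean inhibition over all tested compounds plus 3 SD, cut at about 28% in these data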;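 note: 0% = plate median of test compound wells and 100% = 2 mM ZnCl2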
CHOP inh = inhibitors of CHOP promoter induction, primary screen, cell-based, unfolded protein response, luciferase reporter | CHO-K1 CHOP-promoter luciferase, tunicamycin-induced, 15-18 h | inhibition, % at 10 µM | AID 2732, 2010 | actives 3.8% (n = 220,000);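 active = compounds that reduced the stress-induced luciferase reporter signal by more than about 70% of percent inhibition, limit read from the data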;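 note: 0% = tunicamycin plus vehicle and 100% = wells without tunicamycin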
CHOP UPR activ = activators of apoptotic CHOP UPR arm, primary screen, cell-based, CHO-CHOP luciferase reporter, luminescence, uHTS | UPR activation; percent of tunicamycin response over DMSO baseline | activation, % at 10 µM | actives 0.34% (n = 330,000);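 active = at 10 µM dose, activation of 40% or more, normalized to positive control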;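 note: 100% = tunicamycin at 10 µg/mL and 0% = DMSO alone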
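assay system = CHO CHOP reporter cells | amount = 500 CHO-CHOP cells per well | buffer or medium = F12 with 10% FBS | incubation = 16-18 h cell attachment, then 6 h compound exposure, 37 °C | detection = luminescence read with Steady-Glo | read-out = percent activation relative to tunicamycin control | controls = tunicamycin high control, DMSO low control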
* marks the source's active call; other numbers are inactive results; / = no result given.

SMILES	NS3 helicase inh	UPR XBP1 act	p97 ATPase inh	M18AAP inhibitor	CHOP inh	CHOP UPR activ
O=Cc1[nH]c2ccccc2c1N(C(=O)CCl)c1ccccc1	-3.8	/	7.0	-4.2	87.3*	/
C=CC[n+]1c(-c2ccc(C)cc2)csc1Nc1c(C)n(C)n(-c2ccccc2)c1=O	6.2	-1.8	-5.9	-6.0	27.7	-1.5
O=C(CN1CCC(NC(=O)C2CC2)CC1)Nc1cccc(F)c1	2.2	-2.0	/	-2.4	/	0.3
Cc1cc(C)c(OCC(=O)OCC(=O)NCC2CCCCC2)c(C)c1	/	-3.9	/	/	/	1.4
CCC(=O)OCCNc1cc(Sc2nccn2C)c2nonc2c1[N+](=O)[O-]	3.0	/	5.9	-35.7	109.1*	/
O=C1c2ccccc2C(=O)N1CCc1csc(-c2cccc(F)c2)n1	-0.1	0.3	-10.5	-17.6	81.8*	0.8
CC(OC(=O)CCc1nc2ccccc2c(=O)[nH]1)C(=O)c1ccc(C(C)(C)C)cc1 (stereo unspecified)	-15.9	2.7	1.3	-8.6	91.6*	1.5
Cn1c(=O)c2c(ncn2CC(=O)OCC(=O)NNC(=O)c2ccc(Cl)cc2)n(C)c1=O	/	-0.7	/	/	/	1.6
Cc1ccc(CN=c2c([N+](=O)[O-])nn(-c3cccc(Cl)c3)n2O)cc1	-2.3	-0.6	-3.1	5.1	83.5*	-0.9
COc1ccc(OC)c(/C(O)=C/C(=O)C(=O)Nc2ccccc2OC)c1	8.8	-1.0	1.3	-4.6	75.2*	-1.3
O=C(CCN1C(=O)C2C3C=CC(C3)C2C1=O)Nc1ccc(F)cc1 (stereo unspecified)	-2.5	-0.6	2.8	5.3	86.0*	-5.0
COC(=O)c1ccccc1NC(=O)c1nc(S(=O)(=O)Cc2ccccc2)ncc1Cl	-1.9	-10.1	/	-15.9	/	-11.5
Cc1ccc(CNC(=O)Nc2ccccc2)n1C	-0.3	5.1	/	21.4	/	3.8
O=C(O)CCn1c(-c2ccccc2)cc2c1CCCC2=O	21.7	-4.0	12.1	28.5*	6.8	-0.7
COc1cc2nc(-c3ccccc3)nc(N3CCCC3)c2cc1OC	4.2	/	5.8	0.7	82.0*	/
COc1ccc([N+](=O)[O-])cc1NC(=O)C(C)c1ccccc1 (stereo unspecified)	-6.5	-2.9	3.9	2.1	58.0	0.7
Cc1ccc(Oc2nc3c(c(=O)n(Cc4ccccc4F)c(=O)n3C)n2C)cc1	-10.2	1.0	-0.9	-9.3	94.0*	1.2
CN(C)S(=O)(=O)c1cccc(-c2csc(N/N=C/c3ccco3)n2)c1	35.7	0.0	8.7	14.2	17.1	4.3
COCCOc1cc(Nc2nnc(C(F)(F)F)s2)c(Cl)cc1Cl	4.1	0.3	-3.1	-6.6	76.7*	2.1
CN(C)c1ccc(C(C(=O)NCc2ccccc2)N(Cc2cccnc2)C(=O)c2snc(C(N)=O)c2N)cc1 (stereo unspecified)	-2.3	4.6	/	3.3	/	-0.3
Cc1ccc(N(CC(O)Cn2c3ccccc3c3ccccc32)S(C)(=O)=O)c(C)c1 (stereo unspecified)	-12.5	-3.7	-4.1	3.5	85.2*	-1.7
Clc1ccc(Cc2noc(-c3cccs3)n2)cc1	0.6	4.2	3.6	2.2	86.9*	3.1
Cc1ccc(NC(=O)c2ccc(NCCCN3CCOCC3)c([N+](=O)[O-])c2)cc1Cl	-76.0	0.6	-2.2	-10.9	20.5	-0.2
CCCN1CCN(c2ncnc3c2nnn3Cc2ccccc2)CC1	-7.1	-0.5	0.0	-0.8	/	0.5
Cc1nnc(SCC(=O)Nc2ccc(N3CCN(S(C)(=O)=O)CC3)cc2)o1	0.4	-4.0	/	-1.2	/	-0.5
SMILES	NS3 helicase inh	UPR XBP1 act	p97 ATPase inh	M18AAP inhibitor	CHOP inh	CHOP UPR activ
Clc1ccc(-c2nc(Cc3ccccc3Cl)no2)cc1	0.9	-3.0	1.1	5.6	56.8	3.8
O=C(CCCN1C(=O)/C(=C/c2ccccc2Cl)SC1=S)NNC(=O)c1ccccc1	2.3	-3.5	5.9	3.5	85.8*	-3.2
Cc1nnsc1C(=O)N/N=C/c1ccc2ccccc2c1O	19.0	1.8	6.1	2.5	74.9*	-0.9
O=[N+]([O-])c1ccc(NCCCNS(=O)(=O)c2ccc(Cl)cc2)c(Cl)c1	4.5	-0.1	1.3	12.5	81.7*	0.6
NC(=O)Nc1ccc(C(=O)OCC(=O)N2CCc3ccccc3C2)cc1	/	2.2	/	/	/	0.0
CN(CC(=O)NC(=O)NC1CCCCC1)CC(=O)Nc1ccc(Cl)cc1	/	-2.1	/	/	/	-1.7
Cc1ccc(NC(=O)CCNC(=O)Cn2cnc3ccccc3c2=O)cc1F	11.0	-2.6	/	5.5	/	0.1
CCC(CC)C(=O)Nc1cc(C)c2c(=O)oc3ccccc3c2n1	/	3.3	/	/	78.6*	3.9
CCCCCn1c(CCC(=O)Oc2ccccc2OC)nc2c1c(=O)[nH]c(=O)n2CCCC	-0.2	-3.4	-1.9	2.6	71.3*	1.7
O=C(CCCCl)NC(=S)Nc1cc(C(F)(F)F)ccc1N1CCOCC1	-20.9	1.2	3.9	-4.2	81.3*	-0.3
CN(C)[C@@H]1C(=O)C(C(=O)NCN2CCCC2)=C(O)[C@@]2(O)C(=O)C3=C(O)c4c(O)cccc4[C@@](C)(O)C3CC12 (stereo partly specified)	47.4*	/	22.8*	28.4*	0.4	/
CC(CC(=O)NCc1ccc(Cl)cc1)c1ccccc1 (stereo unspecified)	-2.4	-3.0	/	2.4	/	2.1
CCC(=O)Nc1c(C#N)c2nc3ccccc3nc2n1-c1ccccc1C	-5.0	1.3	1.8	-0.4	54.3	-3.7
CC(C)CC(c1nnnn1CC1CCCO1)N1CCN(c2cccc(Cl)c2)CC1 (stereo unspecified)	-2.5	-4.6	0.8	-3.4	83.0*	1.5
COc1ccc(Br)cc1[C@H]1[C@H]2C=CC[C@@H](C)[C@@H]2C(=O)N1Cc1ccccc1	/	-0.3	/	/	75.0*	2.9
CCCCCCCc1c(C)nc(N2CCOCC2)[nH]c1=O	-6.5	-1.7	-0.7	-2.5	71.9*	-1.1
CCN(CC)c1ccc(/C=N/N=C(N)N)c(O)c1	-4.5	11.5	-2.9	29.5*	-0.5	-1.0
Cc1ccc(CNC(=O)COC(=O)c2ccc(S(=O)(=O)NCc3ccco3)cc2)cc1	/	-3.5	/	/	/	-0.1
O=C(NN1CCN(Cc2ccccc2)CC1)c1ccc(Cl)cc1	-1.1	-2.5	3.0	-6.0	4.0	1.3
